Results: publication PMC2754219 (Obesity (Silver Spring, Md.), 2009)

What was measured:
[1] = tested on: obese or overweight subjects; assay: Clinical study: treatment-emergent adverse events, tolerability and withdrawals
[2] = tested on: nonleptin-deficient obesity; settings: doses up to twofold those used in this study; and data on file, Amylin Pharmaceuticals, Inc.; cited from earlier work
[3] = type: in vivo, human; settings: week 16; metreleptin 5 mg b.i.d. s.c.
How it was run: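 Predose plasma leptin was measured at week 16 and expressed relative to enrollment concentration. Subjects received a leptin analogue at 5mg b.i.d. s.c., alone or with an amylin analogue at 360 μg b.i.d., each injected separately 15 min before morning and evening meals. Analysis covered the evaluable population; values are mean ± s.e.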

[4] = tested on: obese or overweight subjects; type: in vivo, human
[5] = tested on: obese or overweight subjects; assay: Clinical study: fasting lipoprotein and glycemic control parameters; type: in vivo, human; settings: enrollment to week 16, evaluable population, mean ± s.e., SEM
How it was run: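 Fasting glucose, insulin, lipids and HOMA-IR were taken as change from enrollment to week 16 after the 4-week amylin analogue lead-in with a 40% caloric-deficit diet. This was followed by randomized s.c. b.i.d. leptin analogue, amylin analogue, or both, and advice to keep a 20% caloric deficit. Evaluable subjects had completed week 16; values are mean ± s.e.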

[6] = ITT population, lead-in and postrandomization periods
[7] = evaluable population, LS mean ± s.e., SEM

**Q.** Which Back pain [1, 6] does the source give for “Metreleptin: recombinant methyl-human leptin (metreleptin)” here?
**A.** The Back pain was 0 (0.0) n (%).

**Q.** And the Constipation [1, 6]?
**A.** The Constipation was 1 (3.7) n (%).

**Q.** What about the Diarrhea [1, 6] of the same substance?
**A.** The Diarrhea was 0 (0.0) n (%).

**Q.** And the Headache [1, 6]?
**A.** The Headache was 2 (7.4) n (%).

**Q.** What about the Hypersensitivity [1, 6] of the same substance?
**A.** The Hypersensitivity was 2 (7.4) n (%).

**Q.** What about the Influenza [1, 6] of the same substance?
**A.** Its Influenza is 1 (3.7) n (%).

**Q.** What about the “Injection site adverse events” value [1, 6] of the same substance?
**A.** Its value is 18 (66.7) n (%).

**Q.** And the Nasopharyngitis [1, 6]?
**A.** The Nasopharyngitis was 2 (7.4) n (%).

**Q.** What about the Nausea [1, 6] of the same substance?
**A.** The Nausea was 7 (25.9) n (%).

**Q.** What about the Streptococcal pharyngitis [1, 6] of the same substance?
**A.** The Streptococcal pharyngitis was 0 (0.0) n (%).

**Q.** And the Vomiting [1, 6]?
**A.** Its Vomiting is 2 (7.4) n (%).

**Q.** What about the “Withdrew during randomized treatment, reason: Adverse event” value ([1]; through week 20, randomized/ITT population) of the same substance?
**A.** Its value is 3 (11) n (%).

**Q.** And the “Weight loss in previous monotherapy trials” value [2]?
**A.** The value was “failed to show significant weight loss”.

**Q.** And the “Increase of predose leptin concentrations over enrollment concentrations” value [3]?
**A.** Its value is 13- to 16 fold.

**Q.** What about the “Overall rate of weight change” value ([4]; day 1 to week 20, evaluable population, LS mean ± s.e., SEM) of the same substance?
**A.** The value was −0.16 ± 0.06 kg/week.

**Q.** And the “Rate of weight change, Day 1 to week 12” value [4, 7]?
**A.** Its value is −0.23 ± 0.06 kg/week.

**Q.** And the “Rate of weight change, Week 12 to week 20” value [4, 7]?
**A.** The value was −0.02 ± 0.08 kg/week.

**Q.** And the “Weight loss, percent of initial body weight over 24 weeks” value ([4]; evaluable, rounded figures of the discussion)?
**A.** Its value is ~ 8%.

**Q.** What about the “Change in HOMA-IR” value [5] of the same substance?
**A.** The value was −0.10 ± 0.29.

**Q.** And the Change in insulin ([5]; fasting serum)?
**A.** The Change in insulin was −0.6 ± 1.1 μIU/ml.

**Q.** And the “Change in HDL” value ([5]; fasting)?
**A.** Its value is 1.7 ± 1.5 mg/dL.

**Q.** What about the “Change in LDL” value ([5]; fasting) of the same substance?
**A.** The value was 1.1 ± 5.1 mg/dL.

**Q.** And the “Change in blood glucose” value ([5]; fasting)?
**A.** The value was 0.7 ± 1.7 mg/dL.

**Q.** What about the “Change in total cholesterol” value ([5]; fasting) of the same substance?
**A.** Its value is 2.7 ± 5.8 mg/dL.

**Q.** And the Change in triglycerides ([5]; fasting)?
**A.** The Change in triglycerides was 5.7 ± 13.5 mg/dL.
